This excerpt belongs to a sample that is enriched for hits.
INS promoter act = TRM-6 insulin promoter activation. TRM-6 cells (human fetal islet line), insulin promoter eGFP reporter, imaging; plate-scaled: unstimulated 0, stimulated control 100. actives 0.81% (n = 130,000). activation, % at 2 µM. AID 1296;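 active means activation at 2 µM above a set limit, confirmed on inspection of the cell images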;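 further: share of cells whose green reporter signal exceeds an intensity cutoff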
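Material: TRM-6 insulin promoter–eGFP reporter cells. Buffer or medium: Low-glucose (5.5 mM) medium with tamoxifen. Probe or stimulus: tamoxifen at 0.75 µM added at seeding for reporter induction. Times: tamoxifen pre-incubation 15 h overnight, then compound exposure 48 h at 37 °C. Detection: high-content imaging of fixed cells with Hoechst nuclear stain.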
* hit, by the source's call.

SMILES | INS promoter act
O=C(COC(=O)C1(c2ccc(F)cc2)CCCC1)Nc1ncc(C(F)(F)F)cc1Cl | -7
O=C(CCCCCNC(=O)c1ccccc1)C[N+](=O)[O-] | 8
S=C(Nc1ccccc1)N1CCCCCCC1 | 7
CC12COC3(C(=O)Nc4ccccc4F)CC1CCC32C (stereo unspecified) | 0
COc1ccc(-c2c(C)nn(-c3ccccc3)c2N)cc1 | 0
CC(C)(C)NC(=O)/C(=C/c1ccccc1F)NC(=O)c1ccc([N+](=O)[O-])cc1 | 0
COc1ccc(CCNC(=O)CNS(=O)(=O)c2cccs2)cc1OC | -10
CCn1c(NC(=O)Nc2ccccc2OC)nc2ccccc21 | 109
CCN(CC)S(=O)(=O)c1cccc(-c2nnc(SCC(=O)N3CCC(C(=O)O)CC3)n2N)c1 | -6
CCN1CCN(C(=S)c2ccc(OCC(=O)Nc3ccc(OC)cc3)cc2)CC1 | 123
O=C(CCSCCC(=O)NCCN1CCOCC1)NCCN1CCOCC1 | -7
COc1ccc(Nc2ccc([N+](=O)[O-])cc2[N+](=O)[O-])cc1 | -6
COc1ccc(N(CC(=O)NCCSCc2c(F)cccc2Cl)S(C)(=O)=O)cc1OC | 7
Cc1cc(-n2nc(C)cc2C)nc(N)n1 | -8
COc1ccc(/C=N/NC(=O)CN(CCc2ccccc2)S(=O)(=O)c2ccc(NC(C)=O)cc2)cc1OC | 0
O=C(CSc1ncc(-c2ccccc2)n1-c1ccccc1)NCc1ccco1 | 3
Cc1ccc(CS(=O)(=O)CCC(=O)NCc2cccs2)cc1 | 3
O=C(Cc1nc(-c2ccc([N+](=O)[O-])cc2)cs1)Nc1ccccc1 | 193*
c1ccc2sc(SCc3ccc(-c4nnco4)cc3)nc2c1 | 10
C[C@@H]1NC(=O)c2cc([N+](=O)[O-])cc(I)c2OCC[C@@H](C(=O)NC(CC(=O)O)C(N)=O)NC(=O)[C@H](CCC(=O)O)NC1=O (stereo partly specified) | -5
O=C(N/N=C/c1cccc([N+](=O)[O-])c1)c1ccc(COc2ccccc2-c2ccccc2)cc1 | 7
CCC(C)(C)NC(=O)C(c1ccc(OC)cc1)N(Cc1cccs1)C(=O)CCC(=O)Nc1cc(C)on1 (stereo unspecified) | 600*
CCN(c1ccccc1)S(=O)(=O)c1cnc[nH]1 | 0
CCOC(=O)/C(C#N)=C\c1cc(C)n(-c2ccccc2)c1C | 0
O=C(Nc1ccccc1)Nc1nnc(Cc2ccc([N+](=O)[O-])cc2)s1 | -8
SMILES | INS promoter act
CCOc1ccc(/C=N/Nc2nc(N3CCCC3)nc(N3CCCC3)n2)cc1OC | -6
COc1cc2c(cc1OC)C1=C(C#N)CC/C(=N\S(=O)(=O)c3cccc(Cl)c3)N1CC2 | 87*
O=C(NCCCn1ccnc1)c1cccc(S(=O)(=O)NCc2ccccc2)c1 | 400*
CCCNC(=O)CC1Sc2ccccc2NC1=O (stereo unspecified) | 111
CCOC(=O)NN1C(=O)c2ccccc2NC1c1ccc(OC)cc1OC (stereo unspecified) | 0
COc1ccc(CCn2nnnc2C(C(C)C)N2CCN(c3ncccn3)CC2)cc1OC (stereo unspecified) | 170*
O=C(C1CCCO1)N1CCN(C(=S)Nc2ccc(F)cc2)CC1 (stereo unspecified) | -3
CC(C)[C@@H]1NC(=O)c2cc([N+](=O)[O-])cc(I)c2NCCCC[C@@H](C(=O)NC(CC(=O)O)C(N)=O)NC(=O)[C@H](CO)NC1=O (stereo partly specified) | 9
CN(C)C(CNC(=O)CSc1nnc(-c2ccco2)o1)c1ccccc1 (stereo unspecified) | -60
Cc1ccc(S(=O)(=O)CCc2nnc(NC(=O)C3CCCO3)s2)cc1 (stereo unspecified) | 5
Nc1ccc2c(c1)C(=O)C(=O)c1ccccc1-2 | 239*
Cc1ccc(S(=O)(=O)N2CCN(C(=O)CN3CCCCC3)C2C(C)C)cc1 (stereo unspecified) | 6
CCOc1ccccc1-n1c(SCC(N)=O)nc2ccccc2c1=O | 3
O=c1c2ccccc2nc2c3ccccc3c(NCCN3CCOCC3)nn12 | 9
COc1ccc(CCC(=O)NCCCNC(=O)CCc2ccc(OC)cc2)cc1 | -3
Cc1cc(NC(=O)CCC(=O)N(Cc2cccs2)C(C(=O)NC2CCCC2)c2cccnc2)no1 (stereo unspecified) | -3
Cc1cc(NC(=O)/C=C/c2ccc(F)cc2)n(-c2nc3ccccc3[nH]2)n1 | -10
CC1=C(C(=O)NCCN2CCN(C)CC2)C2(CCC(C)CC2)OC1=O (stereo unspecified) | -8
CC(=O)NNc1ncnc2c1cnn2-c1ccc(C)c(Cl)c1 | -4
Cc1c(Cl)cccc1NC(=O)CSCC(N)=O | 208
COc1ccc(N2C(=O)c3ccc(C(=O)OC(C)C)cc3C2=O)cc1 | -64
CCCN1CNc2c(c(=O)[nH]c(=S)n2CCc2ccccc2)C1 | 0
COc1ccc(C)cc1S(=O)(=O)N(C)CC(=O)N1CCCCCC1 | 14
Cc1ccc(NC(=O)c2cccc(S(=O)(=O)N(C)c3ccccc3)c2)cc1S(=O)(=O)N1CCOCC1 | 3
COc1ccc(C2SCCN2C(=S)Nc2cccc(C(F)(F)F)c2)cc1 (stereo unspecified) | 122
SMILES | INS promoter act
CC(C)NC(=O)C12CC3CC(C1)CC(n1cnc(Cl)n1)(C3)C2 | 5
O=C(CCCN1C(=O)c2ccccc2C1=O)Nc1nnc(C2CC2)s1 | -8
CC1=C(C(=O)OCc2ccccc2)C(c2ccccc2OC(F)F)NC(=O)N1 (stereo unspecified) | 300*
COC(=O)CCN(C(=O)c1ccc(OC(C)=O)cc1)c1ccccn1 | 76*
COc1ccc(CCC(=O)Nc2c(C)n(C)n(-c3ccccc3)c2=O)cc1 | -7
Cc1ccc2oc(-c3ccc(NC(=O)c4cccnc4)cc3)nc2c1 | 9
CC(=O)OC(COc1cccc(C)c1)Cn1cnc2ccccc21 (stereo unspecified) | 407*
O=C1c2ccccc2C(=O)N1c1ccc(Cl)cn1 | 113
CSc1nsc(/C=C/Nc2ccc(O)cc2C)c1C#N | 809*
N=c1n(Cc2ccccc2)c2ccccc2n1CC(O)c1ccco1 (stereo unspecified) | 0
C=CCn1c(Cc2cccs2)nnc1SC/C=C/c1ccccc1 | 81*
CS(=O)(=O)N(CC(=O)N1CCN(c2ccc(F)cc2)CC1)c1ccc(F)c(Cl)c1 | 0
COc1ccc(C(=O)NCCN2CCOCC2)cc1OC | -79
Cc1ccnc(NC(=O)CCC(=O)N(CC(=O)NCc2ccccc2)Cc2cccs2)c1 | 139
CCOC(=O)N1CCN(C(=O)c2ccccc2NC(C)=O)CC1 | 4
Cc1ccc2nc(/C(C#N)=C\c3cc(C)n(-c4cccc([N+](=O)[O-])c4)c3C)[nH]c2c1 | 0
Cc1nn(-c2ccc(C(=O)O)cc2)c(C)c1Oc1ccccc1O | 8
CCOC(=O)c1c(NC(=S)Nc2ccc(Cl)cc2)sc2c1CCN(C)C2 | 163
Cc1nc2ccc(NC(=O)CCS(=O)(=O)c3ccc(Cl)cc3)cc2s1 | 8
CC(=O)c1cn(CC(=O)NCc2ccc3c(c2)OCO3)c2ccccc12 | 3
COc1ccccc1N1C(=O)C(Cl)=C(Nc2ccccc2O)C1=O | 379*
Oc1c(Br)cc(C2N=C(c3ccccc3Cl)NO2)cc1Br (stereo unspecified) | -5
Cc1cccc(NC(=O)Cn2cnc3c(oc4nc5c(cc43)COC(C)(C)C5)c2=O)c1 | 0
COc1ccc(NC(=O)c2cncc(Br)c2)cc1S(N)(=O)=O | -7
COC(=O)C1CCCN1C(=O)COc1ccc(Br)cc1Cl (stereo unspecified) | 438*
CCCCCCN1C=CC(=C/C=C(\C#N)C(=O)OCC)C=C1 | 133*
O=C1c2ccccc2CC1(Cc1ccccc1)Cc1ccccc1 | 216
